The test system of one series is M14. The series is described as follows: Antiproliferative activity against human M14 cells after 72 hrs by CellTiter 96 aqueous nonradioactive cell proliferation assay. It counts as functional, cell-based. Particulars: M14, 72 h; call rule not given here. The essentials: (§1)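 Antiproliferation in cultured tumour cells, at least 3 replicate wells per concentration per experiment. NCI-H460 came from ATCC. M14, NCI/ADR-RES, OVCAR-4, HCT-15, ACHN and SF-295 came from the National Cancer Institute. IC50 reported from single experiments where no SD is given.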

A further series concerns NCI-H460. Briefly: Antiproliferative activity against human NCI-H460 cells after 72 hrs by CellTiter 96 aqueous nonradioactive cell proliferation assay. In kind it is functional, cell-based. To be noted: NCI-H460, 72 h. The essentials: as §1
Series [1] is described as follows: Drug uptake in tumor of human NCI-H460 cells xenografted in Crl:NU(NCr)-Foxn1 nu mouse at 40 mg/kg, ip measured at 3 hrs post injection by LC-MS analysis. In kind it is ADME, organism-based, Neoplasm. Particulars: in vivo. The essentials:
(§2)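 Male Nu/Nu mice, some bearing NCI-H460 or LOX-IMVI xenografts, given a single ip dose at 3 mL/kg. Organic vehicle components were dissolved first, with the aqueous part added gradually. Mice were euthanized at 1 h or 3 h. Cardiac blood was taken into NaEDTA/NaF plasma separator tubes. Quantification used loratadine internal standard against a spiked blank-plasma curve. Tumours were run as duplicate ~200 mg samples homogenized in 3% SDS and extracted twice with ethyl acetate, assuming 1 g tissue = 1 mL.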
Background: In xenograft studies the graft and the host belong to different species.

The nature of series [2]: Plasma concentration in Crl:NU(NCr)-Foxn1 nu mouse xenografted with human NCI-H460 cells at 40 mg/kg, ip injected via vehicle solution measured at 1 hr post injection by LC-MS analysis. In kind it is ADME, organism-based. To be noted: in vivo. The essentials:
as §2

Another series has as its system UO-31. Briefly: Antiproliferative activity against taxane-resistant human UO31 cells after 72 hrs by CellTiter 96 aqueous nonradioactive cell proliferation assay. It counts as functional, cell-based. To be noted: UO-31, 72 h.
In a further series the test system is HCT-15. Briefly: Antiproliferative activity against taxane-resistant human HCT15 cells after 72 hrs by CellTiter 96 aqueous nonradioactive cell proliferation assay. It counts as functional, cell-based. Particulars: HCT-15, 72 h. The essentials: as §1
For the next series, the system named is ACHN. The series is described as follows: Antiproliferative activity against taxane-resistant human ACHN cells after 72 hrs by CellTiter 96 aqueous nonradioactive cell proliferation assay. It counts as functional, cell-based. The essentials:
as §1

The test system of the next series is EKVX. Briefly: Antiproliferative activity against taxane-resistant human EKVX cells after 72 hrs by CellTiter 96 aqueous nonradioactive cell proliferation assay. It counts as functional, cell-based.
The test system of another series is OVCAR-4. The series is described as follows: Potency index, ratio of paclitaxel IC50 to compound IC50 for taxane-resistant human OVCAR4 cells after 72 hrs by CellTiter 96 aqueous nonradioactive cell proliferation assay. In kind it is functional.
Series [3] is described as follows: Toxicity in Crl:NU(NCr)-Foxn1 nu mouse xenografted with human […] cells assessed as mortality at 50 mg/kg, ip qd administered for 3 consecutive days followed by 2 days of rest for 3 cycles. In kind it is organism-based. Particulars: in vivo, 48 h. The essentials:
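Female athymic nude mice bearing subcutaneous NCI-H522 xenografts started from tumor fragments kept by continuous in vivo passage. Mice were grouped once tumors reached about 75-200 mm3. Dosing was ip at 5-10 mL/kg in 22% ethanol, 38% PEG400, 40% 20 mM Na citrate pH 5.0. Deaths per group were recorded with maximum mean bodyweight loss.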

A short description of series [4]: Toxicity in Crl:NU(NCr)-Foxn1 nu mouse xenografted with human Calu6 cells assessed as mortality at 50 mg/kg, ip qd administered for 3 consecutive days followed by 2 days of rest for 4 cycles. In kind it is organism-based. Particulars: in vivo, 48 h. The essentials: (§3)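 Female athymic nude mice bearing subcutaneous xenografts started from cultured human tumor cells. Mice were split into vehicle and treatment groups once tumors reached about 75-200 mm3. Dosing was ip at 5-10 mL/kg in 22% ethanol, 38% PEG400, 40% 20 mM Na citrate pH 5.0. Deaths per group were recorded alongside maximum mean bodyweight loss.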

Series [5] in a line: Toxicity in Crl:NU(NCr)-Foxn1 nu mouse xenografted with human NCI-H69 cells assessed as mortality at 60 mg/kg, ip dosed on day 1 followed by 4 days rest and subsequently dosed at 60 mg/kg, ip qd administered for 3 consecutive days followed by 2 days of rest for 2 cycles. To be noted: in vivo. It counts as organism-based. The essentials:
as §3

Series [6] can be described thus: Toxicity in Crl:NU(NCr)-Foxn1 nu mouse xenografted with human NCI-H69 cells assessed as mortality at 70 mg/kg, ip dosed on day 1 followed by 4 days rest and subsequently dosed at 70 mg/kg, ip qd administered for 3 consecutive days followed by 2 days of rest for 2 cycles. It counts as organism-based. To be noted: in vivo. The essentials: as §3
Series [7] can be described thus: Toxicity in Crl:NU(NCr)-Foxn1 nu mouse xenografted with human LOX-IMVI cells assessed as mortality at 30 mg/kg, ip qd administered for 7 consecutive days. It counts as organism-based. Particulars: in vivo. The essentials:
as §3

Series [8] is described as follows: Toxicity in Crl:NU(NCr)-Foxn1 nu mouse xenografted with human NCI-H460 cells assessed as maximum body weight loss at 60 mg/kg, ip qd administered for 3 consecutive days followed by 2 days of rest for 3 cycles measured after 8 days post dose relative to control. It counts as organism-based. To be noted: in vivo, 192 h. The essentials: (§4)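 Female athymic nude mice bearing subcutaneous xenografts, started from cultured cells (NCI-H460, Calu-6, NCI-H69, LOX-IMVI) or from serially passaged tumour fragments (NCI-H522). Mice were grouped into vehicle and treatment arms at tumour volumes of about 75-200 mm3. Dosing was ip at 5-10 mL/kg in 22% ethanol, 38% PEG400, 40% 20 mM Na citrate pH 5.0. Caliper volumes were taken as (length × width2)/2. Treated and control delta weights were median tumour weight minus staging-day median.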

Series [9] in a line: Toxicity in Crl:NU(NCr)-Foxn1 nu mouse xenografted with human […] cells assessed as maximum body weight loss at 40 mg/kg, ip qd administered for 3 consecutive days followed by 2 days of rest for 3 cycles measured after 7 days post dose relative to control. In kind it is organism-based. Particulars: in vivo, 168 h. The essentials:
as §4

Series [10] is described as follows: Toxicity in Crl:NU(NCr)-Foxn1 nu mouse xenografted with human LOX-IMVI cells assessed as maximum body weight loss at 30 mg/kg, ip qd administered for 7 consecutive days measured after 6 days post dose relative to control. In kind it is organism-based. To be noted: in vivo, 144 h. The essentials:
as §4

The next series concerns NCI-H522. Briefly: Antitumor activity against human NCI-H522 cells xenografted in Crl:NU(NCr)-Foxn1 nu mouse assessed as tumor growth inhibition at 50 mg/kg, ip qd administered for 3 consecutive days followed by 2 days of rest for 3 cycles relative to control. Particulars: 48 h, read-out: TGI. In kind it is functional. The essentials:
as §4

Series [11] has as its system Calu-6. The series is described as follows: Antitumor activity against human Calu6 cells xenografted in Crl:NU(NCr)-Foxn1 nu mouse assessed as tumor growth inhibition at 50 mg/kg, ip qd administered for 3 consecutive days followed by 2 days of rest for 4 cycles relative to control. In kind it is functional. To be noted: Calu-6, ip, 48 h, read-out: TGI. The essentials:
as §4

In series [12] the test system is Calu-6. The series is described as follows: Antitumor activity against human Calu6 cells xenografted in Crl:NU(NCr)-Foxn1 nu mouse assessed as tumor growth inhibition at 60 mg/kg, ip qd administered for 3 consecutive days followed by 2 days of rest for 4 cycles relative to control. It counts as functional. To be noted: Calu-6, ip, 48 h, read-out: TGI. The essentials: as §4

The subject of the next series is NCI-H69. The series is described as follows: Antitumor activity against human NCI-H69 cells xenografted in Crl:NU(NCr)-Foxn1 nu mouse assessed as tumor growth inhibition at 70 mg/kg, ip dosed on day 1 followed by 4 days rest and subsequently dosed at 70 mg/kg, ip qd administered for 3 consecutive days followed by 2 days of rest for 2 cycles relative to control. In kind it is functional. Particulars: read-out: TGI. The essentials:
as §4

One may read the IC50 as the concentration needed to halve the response being measured. On to `C=CC[C@H]1C[C@]2([C@H](C)Cc3cc(O)c(OC)cc3F)OCOC2=CC1=O`, for which the half-inhibitory concentration (IC50) with M14 amounted to 0.017 µM; in the series with NCI-H460, 0.015 µM; with UO-31, 0.007 µM; in the series on HCT-15, 0.014 µM; in the series with ACHN, 0.012 µM; in the series with EKVX it was 0.007 µM. For the same molecule, the Drug uptake entry in [1] and in [2] was “Active” in each case. Also, the “Ratio IC50” value in the series on OVCAR-4 is given as more than 75. Moreover, the Activity result in [3] was “Non-Toxic”; in series [4], “Non-Toxic”; in series [5], “Non-Toxic”; in series [6] it was “Non-Toxic”; in series [7], “Non-Toxic”; in series [8], 12%. The Activity in series [9] is on record as 3%; in [10], 9%. In addition, the inhibition in vivo at 50 mg/kg came to 69% in the series with NCI-H522 and 76% in the series with Calu-6 [11]. The inhibition in vivo at 60 mg/kg in the series with Calu-6 [12] worked out at 63%. In addition, the inhibition in vivo at 70 mg/kg in the series with NCI-H69 stood at 84%.
